# Hits are enriched below; roughly 2.5% of the tested compounds scored in any of these assays.
# miR-122 sensor: miR-122 inhibition in Huh7 cells | 340,000 tested, 0.3% active | activation (reporter increase), % at 12.5 µM | Huh7 miR-122 Renilla luciferase sensor, 48 h; neutral wells = 0, positive control = 100;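 active = mean replicate activation score at least 90 and every replicate individually at or above 90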;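 note: higher luciferase means less miR-122 activity so hits act as miR-122 inhibitors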
# FGF22 binding: FGF22 (human) thermal shift binding | Q9HCT0 | recombinant FGF22 thermal shift, SYPRO orange fluorescence; percent of sucrose octasulfate shift, DMSO zero | activity (Tm shift, normalised), % at 9.99 µM | 340,000 tested, 1.5% active;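 active = mean Tm shift, scaled 0 neutral to 100 positive control, at about 1.3% or above, every replicate too, limit read from the data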
# Target sequence (Q9HCT0 whole entry, looked up): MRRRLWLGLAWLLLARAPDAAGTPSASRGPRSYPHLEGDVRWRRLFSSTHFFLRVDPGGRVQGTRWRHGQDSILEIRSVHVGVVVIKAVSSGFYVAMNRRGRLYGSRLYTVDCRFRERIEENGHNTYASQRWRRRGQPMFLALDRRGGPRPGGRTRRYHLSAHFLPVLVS
# E-selectin induc: induces E-selectin expression in human endothelial cells; P16581; HUVEC E-selectin immunofluorescence imaging; normalized: neutral wells 0, TNF-alpha wells 100; activation, % at 7.58 µM; 260,000 tested, 0.37% active; AID 686992;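 active = mean E-selectin-positive cell signal at least 10% of the positive control, reached in at least 60% of replicates, without over 20% cell loss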
#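 Assay system: HUVEC primary endothelial cells. Input: 3,000 HUVEC seeded per well. Doses: one compound dose added by pin transfer. Read-out basis: % PE-positive cells. Benchmarks: TNF-alpha high, DMSO low. Detection: immunofluorescence imaging. Buffer or medium: EGM-2, gelatin.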
# SIRT5 block: inhibitors of human sirtuin-5 desuccinylase. inhibition, % at 15 µM. 330,000 tested, 1.1% active. Q9NXA8. Purified SirT5, succinyl-peptide AMC, trypsin-coupled fluorescence; in the data active = inhibition above about 15%
# S100A4 MyoIIA: blocks human S100A4 binding to myosin IIA peptide; S100A4/TAMRA-MyoIIA peptide fluorescence polarization; inhibition, % at 10.7 µM; 360,000 tested, 0.14% active; AID 652163;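 active = mean inhibition of at least 70% across replicates, with every replicate also reaching that level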
# Target sequence (P26447 whole entry, looked up): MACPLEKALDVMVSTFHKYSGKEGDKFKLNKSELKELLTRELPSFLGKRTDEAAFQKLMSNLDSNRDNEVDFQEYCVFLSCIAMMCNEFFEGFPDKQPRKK
#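 Test system: S100A4 monomer protein; Medium: HEPES pH 7.2 with CaCl2, KCl, NaCl, DTT, Triton; Probe or stimulus: TAMRA-labelled myosin IIA heavy-chain peptide probe, 5 nM; Doses: one dose per compound; Times: polarization read 5 min after assay mix addition, stable 5–60 min; Benchmarks: neutral control DMSO, positive control TFP.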
# A number is an active result; – = inactive; ? = inconclusive; · = no result shown; ! = a repeat was not active.
SMILES,miR-122 sensor,FGF22 binding,E-selectin induc,SIRT5 block,S100A4 MyoIIA
C[C@@H]1CN([C@H](C)CO)C(=O)c2c(c3ccccc3n2C)-c2ccccc2CO[C@@H]1CN(C)Cc1ccc(C(F)(F)F)cc1,·,1.4,–,–,–
OC(CN1CCCCC1)c1ccc(Br)cc1 (centres undefined),–,43.7,–,·,–
COc1cc(OC)cc(C(=O)NCC(=O)OCC(=O)Nc2cc(S(C)(=O)=O)ccc2Cl)c1,–,–,–,–,–
O=C(N/N=C/c1cc2c(cc1Br)OCO2)c1cccnc1,·,43,·,–,–
O=C(c1cnccn1)N1CC(=O)N2[C@H](CO)[C@H](c3ccc(C#CCc4ccccc4)cc3)[C@@H]2C1,·,–,–,–,–
C[C@H](CO)N1C[C@H](C)[C@@H](CN(C)S(=O)(=O)c2ccc(F)cc2)Oc2cc(C3=CCCCC3)ccc2S1(=O)=O,–,–,–,19,–
COc1ccc(NC(=O)N(C)C[C@@H]2OCCCC[C@H](C)Oc3ccc(NS(=O)(=O)c4ccc(F)cc4)cc3C(=O)N([C@H](C)CO)C[C@H]2C)cc1,·,–,–,–,–
C[C@H](CO)N1C[C@H](C)[C@@H](CN(C)C(=O)C2CC2)Oc2cc(-c3cccc(F)c3)ccc2S1(=O)=O,·,–,–,–,–
CCCNC(=O)[C@H]1[C@H](CO)[C@H]2Cn3c(ccc(-c4ccccc4)c3=O)[C@@H]1N2C(=O)CC,·,·,–,–,–
COc1cccc(NS(=O)(=O)c2cc3[nH]c(=O)c(=O)[nH]c3cc2C)c1,–,–,·,–,–
CC1=[N+](C)c2ccc3ccccc3c2C1(C)C,·,–,196,–,145
Cc1ccc(S(=O)(=O)NC2CCCCC2)cc1,–,–,·,·,–
Nc1cccc2c(O)cc(S(=O)(=O)O)cc12,–,·,·,·,·
CCCOP(=O)(OCCC)c1nc(-c2ccccc2)oc1NCc1ccccc1,–,43.1,·,–,–
Cc1ccc(O)c(NC(=O)c2cccc(S(=O)(=O)N3CCCCC3)c2)c1,112.9,·,·,·,·
CCc1ccccc1NC(=O)CSc1n[nH]c(-c2cccnc2)n1,–,–,–,–,–
Cc1cc(C(=O)CN2C(=O)C(=O)N(Cc3ccco3)C2=O)c(C)n1CCc1ccc(F)cc1,·,–,90,–,–
C[C@H](CO)N1C[C@H](C)[C@@H](CN(C)CC2CCCCC2)Oc2ccc(NS(=O)(=O)c3ccc(F)cc3)cc2CC1=O,–,–,–,16.4,–
C[C@H](CO)N1C[C@H](C)[C@H](CN(C)C(=O)C2CCCCC2)OCCCC[C@H](C)Oc2ccc(NS(=O)(=O)c3ccc(F)cc3)cc2C1=O,–,–,–,–,–
CC1CCCCN1Cc1c(O)ccc2c(=O)c(-c3ccc(Br)cc3)coc12 (centres undefined),·,–,39.7,–,–
CCN(CC)c1ccc(S(=O)(=O)Nc2cc(Cl)ccc2Cl)cc1NC(=S)NC(=O)C1CCCC1,284.6,–,·,–,–
C[C@@H]1CCCCO[C@H](CN(C)S(=O)(=O)c2cccs2)[C@H](C)CN([C@H](C)CO)C(=O)c2cc(NS(=O)(=O)c3ccccc3)ccc2O1,–,·,·,–,–
O=C(c1c(F)c(F)c(F)c(F)c1F)N(Cc1ccccc1)Cc1ccccc1,–,·,·,·,·
COc1cc(S(=O)(=O)N2CCCCCC2)c(OC)cc1Br,308,·,·,·,·
C[C@@H]1CN([C@@H](C)CO)C(=O)c2cccc(NC(=O)NC3CCCCC3)c2O[C@@H]1CN(C)S(=O)(=O)c1ccc(F)cc1,–,–,?,–,–
CC1CCCCN1Cc1c(O)ccc2c(=O)c(-c3ccc(Cl)cc3)coc12 (centres undefined),–,–,·,–,–
O=[N+]([O-])c1ccc(Cl)c(S(=O)(=O)Nc2ccc(-c3ccc(N4CCOCC4)nn3)cc2)c1,–,–,–,–,–
Cc1ccccc1CNC(=O)Cn1ccc2cc(S(=O)(=O)N3CCCCCC3)ccc21,–,–,–,19,–
COc1ccc2c3c(n(C)c2c1)[C@H](CO)N(C(=O)NC(C)C)CC31CCN(CC2CCCCC2)CC1,·,–,–,·,–
CO[C@H]1CC[C@H]2CCN(C)C(=O)[C@H](C)[C@H](OC)CN(C)C(=O)c3cc(C#N)ccc3OC[C@H]1O2,·,–,–,–,–

# Screening results: PubChem BioAssay, Broad Institute
